Compounds with a hit are over-represented: about 3.8% of the library has one in this group of screens.
KCNQ1 block: inhibitors of human KCNQ1 potassium channel | CHO-K1 KCNQ1, FluxOR thallium flux fluorescence; hits give high values | B-score at 10 µM | P51787 | hit rate 1.3% among 310,000 | AID 2642;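 active = compounds whose thallium flux B-score, printed positive for inhibition, exceeds three library SD while starting fluorescence stays within three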;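 also: channel opened by potassium depolarization with thallium stimulus after 20 min compound exposure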
Target sequence (P51787 whole entry, looked up): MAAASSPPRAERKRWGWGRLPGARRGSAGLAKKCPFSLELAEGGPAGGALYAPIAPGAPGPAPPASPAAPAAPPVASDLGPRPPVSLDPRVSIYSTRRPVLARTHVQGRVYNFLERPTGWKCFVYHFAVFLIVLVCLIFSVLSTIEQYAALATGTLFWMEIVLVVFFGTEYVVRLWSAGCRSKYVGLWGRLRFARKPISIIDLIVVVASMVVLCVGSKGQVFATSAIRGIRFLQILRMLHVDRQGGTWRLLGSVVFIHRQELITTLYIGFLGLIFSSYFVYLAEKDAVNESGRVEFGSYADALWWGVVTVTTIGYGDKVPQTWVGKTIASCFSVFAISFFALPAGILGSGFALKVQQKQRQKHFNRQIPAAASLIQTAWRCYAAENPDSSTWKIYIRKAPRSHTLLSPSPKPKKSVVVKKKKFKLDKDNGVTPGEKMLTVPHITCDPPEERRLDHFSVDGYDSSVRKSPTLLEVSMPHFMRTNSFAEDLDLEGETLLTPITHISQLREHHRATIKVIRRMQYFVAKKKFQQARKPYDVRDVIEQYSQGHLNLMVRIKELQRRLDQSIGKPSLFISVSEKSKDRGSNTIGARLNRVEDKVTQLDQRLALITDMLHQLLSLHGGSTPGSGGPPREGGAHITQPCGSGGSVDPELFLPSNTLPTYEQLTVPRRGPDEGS
KCNK9 block: human KCNK9 channel inhibition. Q9NPC2. HEK293 KCNK9, FluxOR thallium flux fluorescence; hits give low values. B-score at 10 µM. hit rate 1.2% among 310,000. AID 488922;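 active = ratio B-score over 3 SD below the library mean, with starting fluorescence within 5 SD of its mean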;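 also: negative B-score means less thallium flux so channel inhibition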
Kir21 inh: Kir2.1 (mouse) channel inhibition | P35561 | HEK293-Kir2.1, FluxOR thallium flux fluorescence; hits give low values | B-score at 10 µM | hit rate 0.85% among 310,000 | AID 1672;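 active = fluorescence ratio B-score at or below minus 3 SD of library scores, with starting-brightness B-score within 2 SD, cut at about -4.2 in these data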;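 also: channel flux triggered by added potassium and thallium sulfate stimulus; B-score of peak minus minimum fluorescence over baseline after thallium stimulus; more negative B-score means stronger Kir2.1 block with less thallium influx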
hERG rescue: hERG (human) protection from proarrhythmic block | activation (rescue from dofetilide block), less the hit threshold, % at 10 µM | Q12809 | AID 1511 | CHO-hERG, FluxOR thallium flux, dofetilide IC70 present | hit rate 0.51% among 310,000;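 active = activation above the mean of controls blocked by dofetilide plus 5 SD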;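 also: thallium influx through hERG after potassium depolarization seen as dye fluorescence rise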
KCNK3 inh: human KCNK3 channel inhibition, primary screen; B-score at 10 µM; hit rate 0.84% among 340,000; O14649; CHO-KCNK3 thallium flux, FluxOR fluorescence; hits give low values;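 active = B-score under library mean minus 4 SD, starting fluorescence ratio at most library mean plus 5 SD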;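 also: more negative B-score means stronger inhibition of thallium flux through KCNK3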
KCNQ1 act: human KCNQ1 channel potentiation or activation; CHO-K1 KCNQ1, thallium flux FluxOR fluorescence; hits give high values; hit rate 0.35% among 310,000; P51787; B-score at 10 µM;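 active = fluorescence ratio B-score, a plate-corrected score, at least three library SD, with initial intensity B-score within 5 SD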
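Doses: Single concentration per compound, DMSO matched to controls | Test system: KCNQ1-transfected CHO-K1 cells | Timing: 90 min dye loading and 20 min compound exposure, both at room temperature | Measured by: Kinetic FluxOR thallium fluorescence, 10-s 1-Hz baseline, 110-s post-stimulus read | Medium: Assay buffer with matched DMSO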
Starred values were filed as active, the others as inactive; i = inactive; x = no result shown.

SMILES	KCNQ1 block	KCNK9 block	Kir21 inh	hERG rescue	KCNK3 inh	KCNQ1 act
O=S(=O)(c1ccc(Cl)c(Cl)c1)c1snnc1-c1ccccc1	i	i	-4.2*	-9	i	i
Cc1sc2ncnc(N3CCN(CCOc4ccc(Cl)cc4)CC3)c2c1C	11*	i	0.22	-14	-11*	i
Cc1cc2ccccc2nc1SCC(=O)N1c2ccccc2CC1C (stereo not drawn)	i	i	-1.4	-10	i	i
COC(=O)c1c(NC(=O)Cn2nc(C(F)F)cc2C(F)F)sc(C)c1C	i	i	-2.9	-6	i	i
COc1cccc(-c2nn(-c3ccccc3)cc2CN(C)C(C)c2ccon2)c1 (stereo not drawn)	6*	i	-0.11	-5	i	i
CC(=O)NC(C)c1nc2ccccc2n1CC(=O)NC(C)CCc1ccccc1 (stereo not drawn)	i	i	-1.2	-9	i	i
C[C@@H]1CN(Cc2nc(-c3cnccn3)no2)C[C@H](C)O1	i	i	0.21	7.4*	i	i
COc1ccc(CCCc2nnc(SCC(=O)NN)o2)cc1	i	i	0	-4	i	i
CNCc1ccccc1Sc1cccc2ccccc12	i	i	-15*	-14	i	8*
Cc1cc(C(=O)OCC(=O)N2C(C)CCCC2C)c(C)o1 (stereo not drawn)	i	i	1.2	-9	i	i
O=C(COC(=O)/C=C/c1ccc(F)cc1)NCc1ccco1	i	i	-0.34	39*	i	i
NC(=O)c1ccccc1NC(=O)N1CCOCC1	i	i	-1.1	2	i	9*
CC(NCC(O)COC1CCC(C(C)(C)C)CC1)c1ccccc1 (stereo not drawn)	i	i	-8.6*	-14	i	i
CSc1ccccc1NC(=S)Nc1cccc(C(F)(F)F)c1	i	i	-0.51	-12	i	i
NC(=S)n1[nH]c(-c2ccccc2)c(N=Nc2ccccc2C(=O)N2CCOCC2)c1=O	i	i	1.8	-11	i	i
O=C(Nc1ccccc1C(=O)O)c1cccc(NC(=O)c2ccco2)c1	i	i	-0.05	5.3*	i	i
Nc1c2nc(-c3ccccc3)[nH]c(=O)c2nc(=O)n1-c1ccccc1	i	i	-0.37	-14	i	i
Cc1ccc(CNC(=O)C2CCCN2C(=O)Nc2cccc(Cl)c2)cc1 (stereo not drawn)	i	i	-0.19	-10	i	i
CCOc1cc(/C=C2\COc3ccccc3C2=O)ccc1OCC(=O)N(C)C	i	i	-4.3*	-12	i	i
O=C(/C=C/c1cn(CC(O)CN2CCCCC2)c2ccccc12)c1cccs1 (stereo not drawn)	7*	i	-7.1	-31	i	i
COc1ccc(NS(=O)(=O)c2ccc(C)c(C(=O)NCCCN3CCCC3=O)c2)cc1	x	x	x	x	i	x
O=[N+]([O-])c1cccc(S(=O)(=O)NCC2CC3CCC2C3)c1 (stereo not drawn)	i	i	0.1	-5	i	i
COc1ccccc1C(C)NCC(=O)Nc1c(F)cccc1F (stereo not drawn)	i	i	-0.6	-20	i	i
COc1ccccc1CNC(=O)c1cccc(N(C)C)c1	i	i	-0.67	-7	i	i
CCOC(=O)N1CCN(S(=O)(=O)c2ccc(C(=O)Nc3nnc(C)o3)cc2)CC1	i	i	-0.06	-11	i	i
COCCCn1c(=S)[nH]c2sc3c(c2c1=O)CCCS3	i	i	-0.56	19*	i	i
Cc1onc(-c2ccccc2)c1C(=O)NNC(=S)NC(=O)c1ccc(Cl)cc1Cl	i	i	-0.41	-4	i	20*
COc1ccccc1OCCCn1c(=O)oc2ccc(C)cc21	i	i	-3.7	-11	i	i
CCN(CC)CCNCC(O)(c1ccc(Cl)cc1)c1ccc(Cl)cc1	i	i	-5.6*	-11	i	i
